Measurements from ChEMBL document CHEMBL1121581, “4-Piperazinyl-10H-thieno[2,3-b][1,5]benzodiazepines as potential neuroleptics” (J Med Chem, 1980).

Tests used:
Mus musculus = test: Hypothermia in mice after peroral administration; type: functional
[1] = Lethal dose in mice after perorla administration; type: toxicity, organism-based; conditions: mouse, in vivo, po
Rattus norvegicus [2] = test: Compound was assessed for its ability to block a conditioned avoidance response; Dose administered perorally is 12.5 mg/kg; 76-99%block; type: functional; conditions: route oral
Summary of the method: (§1)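 Lilly Wistar rats (120–130 g) trained in a shuttle box to cross on a 5-s buzzer, with mild shock if no response within 1 s of buzzer end. Only rats with a high conditioned response were used. Groups of five were dosed orally 1 h 50 min before the session, then habituated 10 min and tested 20 min. Shocks were scored as % of stimuli and graded 0–5.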

Rattus norvegicus [3] = test: Compound was assessed for its ability to produce catalepsy in rats; Dose administered perorally is 10 mg/kg; Group score is 4-7; type: functional; conditions: route oral
Summary of the method: (§2)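 Groups of eight Lilly Wistar rats (180–190 g) were dosed orally, then checked at 0.5, 1, 1.5, 2, 3, 4 and 5 h. Front paws were placed on a 1.5-cm rod 7 cm above the table, and hold time was recorded up to 20 min. Each rat was scored 0–5 and its maximum scores were summed per group (maximum 40), then graded 0–4.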

Rattus norvegicus [4] = test: Compound was assessed for its ability to produce catalepsy in rats; Dose administered perorally is 80; Group score is 8-15; type: functional
Rattus norvegicus [5] = test: Compound was assessed for its ability to block a conditioned avoidance response; Dose administered perorally is 30 mg/kg; 51-75%block; type: functional; conditions: route oral
Summary of the method: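 Trained Lilly Wistar rats (120–130 g) in a shuttle box, 5-s buzzer with mild shock if no response within 1 s of buzzer end. Only high-responders used; groups of five dosed orally 1 h 50 min before test, 10-min habituation, then 20-min session. Block = shocks as % of stimuli presented, scored 0–5 (3 = 51–75% block).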

Rattus norvegicus [6] = test: Compound was assessed for its ability to block a conditioned avoidance response; Dose administered intraperitoneally is 50 mg/kg; 31-50%block; type: functional; conditions: route intraperitoneal
Summary of the method: (§3)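 Shuttle-box conditioned avoidance in Lilly Wistar rats (120–130 g) pretrained to a 5-s buzzer with mild shock after a 1-s failure to respond. Groups of five had 10-min habituation and a 20-min test. Block was taken as shocks received as % of buzzer presentations and graded 0–5. Maximum dose was half the rotarod-disruption ED₅₀.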

Rattus norvegicus [7] = test: Compound was assessed for its ability to block a conditioned avoidance response; Dose administered perorally is 10 mg/kg; 76-99%block; type: functional; conditions: route oral; summary of the method: as §1
Rattus norvegicus [8] = test: Compound was assessed for its ability to produce catalepsy in rats; Dose administered perorally is 10 mg/kg; Group score is 8-15; type: functional; conditions: route oral; summary of the method: as §2
Rattus norvegicus [9] = test: Compound was assessed for its ability to produce catalepsy in rats; Dose administered perorally is 8 mg/kg; Group score is 4-7; type: functional; conditions: route oral; summary of the method: as §2
Rattus norvegicus [10] = test: Compound was assessed for its ability to block a conditioned avoidance response; Dose administered perorally is 8 mg/kg; 76-99%block; type: functional; conditions: route oral; summary of the method: as §1
Rattus norvegicus [11] = test: Compound was assessed for its ability to block a conditioned avoidance response; Dose administered perorally is 1.25 mg/kg; 51-75%block; type: functional; conditions: route oral; summary of the method: as §1
Rattus norvegicus [12] = test: Compound was assessed for its ability to produce catalepsy in rats; Dose administered perorally is 1.25 mg/kg; Group score is 16-30; type: functional; conditions: route oral; summary of the method: as §2
Rattus norvegicus [13] = test: Compound was assessed for its ability to produce catalepsy in rats; Dose administered perorally is 50 mg/kg; Group score is 0-3; type: functional; conditions: route oral; summary of the method: as §2
Rattus norvegicus [14] = test: Compound was assessed for its ability to block a conditioned avoidance response; Dose administered intraperitoneally is 20 mg/kg; 31-50%block; type: functional; conditions: route intraperitoneal; summary of the method: as §3
Rattus norvegicus [15] = test: Compound was assessed for its ability to block a conditioned avoidance response; Dose administered intraperitoneally is 40 mg/kg; no significant effect (0-25%block); type: functional; conditions: route intraperitoneal; summary of the method: as §3
Rattus norvegicus [16] = test: Compound was assessed for its ability to produce catalepsy in rats; Dose administered perorally is 25 mg/kg; Group score is 4-7; type: functional; conditions: route oral; summary of the method: as §2
Rattus norvegicus [17] = test: Compound was assessed for its ability to block a conditioned avoidance response; Dose administered perorally is 50 mg/kg; 51-75%block; type: functional; conditions: route oral; summary of the method: as §1
Rattus norvegicus [18] = test: Compound was assessed for its ability to produce catalepsy in rats; Dose administered perorally is 12 mg/kg; Group score is 8-15; type: functional; conditions: route oral; summary of the method: as §2
Rattus norvegicus [19] = test: Compound was assessed for its ability to block a conditioned avoidance response; Dose administered perorally is 6 mg/kg; 51-75%block; type: functional; conditions: route oral; summary of the method: as §1
Rattus norvegicus [20] = test: Compound was assessed for its ability to produce catalepsy in rats; Dose administered perorally is 50 mg/kg; Group score is 8-15; type: functional; conditions: route oral; summary of the method: as §2
Rattus norvegicus [21] = test: Compound was assessed for its ability to block a conditioned avoidance response; Dose administered perorally is 25 mg/kg; 26-30%block; type: functional; conditions: route oral, in the assay text read “31-50%block” for “26-30%block”; summary of the method: as §1
Rattus norvegicus [22] = test: Compound was assessed for its ability to block a conditioned avoidance response; Dose administered perorally is 30 mg/kg; Complete block of conditioned & unconditioned response; type: functional; conditions: route oral; summary of the method: as §1
Rattus norvegicus [23] = test: Compound was assessed for its ability to produce catalepsy in rats; Dose administered perorally is 60 mg/kg; Group score is 8-15; type: functional; conditions: route oral; summary of the method: as §2
Rattus norvegicus [24] = test: Compound was assessed for its ability to produce catalepsy in rats; Dose administered subcutaneously is 30 mg/kg; Group score is 4-7; type: functional; conditions: route subcutaneous
Rattus norvegicus [25] = test: Compound was assessed for its ability to block a conditioned avoidance response; Dose administered intraperitoneally is 20 mg/kg; 26-30%block; type: functional; conditions: route intraperitoneal; summary of the method: as §3
Rattus norvegicus [26] = test: Compound was assessed for its ability to block a conditioned avoidance response; Dose administered perorally is 10 mg/kg; 31-50%block; type: functional; conditions: route oral; summary of the method: as §1
Rattus norvegicus [27] = test: Compound was assessed for its ability to produce catalepsy in rats; Dose administered perorally is 12.5 mg/kg; Group score is 8-15; type: functional; conditions: route oral; summary of the method: as §2
Rattus norvegicus [28] = test: Compound was assessed for its ability to block a conditioned avoidance response; Dose administered intraperitoneally is 50 mg/kg; 26-30%block; type: functional; conditions: route intraperitoneal; summary of the method: as §3
Rattus norvegicus [29] = test: Compound was assessed for its ability to block a conditioned avoidance response; Dose administered intraperitoneally is 40 mg/kg; 26-30%block; type: functional; conditions: route intraperitoneal; summary of the method: as §3
Rattus norvegicus [30] = test: Compound was assessed for its ability to block a conditioned avoidance response; Dose administered perorally is 4 mg/kg; 26-30%block; type: functional; conditions: route oral; summary of the method: as §1

CCc1cc2c(s1)Nc1ccc(F)cc1N=C2N1CC[N+](C)([O-])CC1
EDmin (Mus musculus): 25 mg/kg
LD50 [1]: 200 mg/kg
Activity (Rattus norvegicus [2]): 4
Activity (Rattus norvegicus [3]): 1

CN1CCN(C2=Nc3cc(Cl)ccc3Nc3ccccc32)CC1 [CLOZAPINE]
EDmin (Mus musculus): 50 mg/kg
Activity (Rattus norvegicus [4]): 2
Activity (Rattus norvegicus [5]): 3

CCc1cc2c(s1)Nc1ccc(F)cc1N=C2NCCCN1CCN(C)CC1
EDmin (Mus musculus): 200 mg/kg
LD50 [1]: 400 mg/kg
Activity (Rattus norvegicus [6]): 2

CC(C)c1cc2c(s1)Nc1ccc(F)cc1N=C2N1CCN(C)CC1
EDmin (Mus musculus): 6.25 mg/kg
LD50 [1]: 50 mg/kg
Activity (Rattus norvegicus [7]): 4
Activity (Rattus norvegicus [8]): 2

Cc1cc2c(s1)Nc1ccc(F)cc1N=C2N1CCN(C)CC1 [FLUMEZAPINE]
EDmin (Mus musculus): 3 mg/kg
LD50 [1]: 200 mg/kg
Activity (Rattus norvegicus [9]): 1
Activity (Rattus norvegicus [10]): 4

O=C(CCCN1CCC(O)(c2ccc(Cl)cc2)CC1)c1ccc(F)cc1 [HALOPERIDOL]
EDmin (Mus musculus): 3 mg/kg
LD50 [1]: > 100 mg/kg
Activity (Rattus norvegicus [11]): 3
Activity (Rattus norvegicus [12]): 3

CCc1cc2c(s1)Nc1ccc(F)cc1N=C2NCCN1CCCC1
EDmin (Mus musculus): 200 mg/kg
LD50 [1]: > 400 mg/kg
Activity (Rattus norvegicus [13]): 0
Activity (Rattus norvegicus [14]): 2

CCc1cc2c(s1)Nc1ccc(F)cc1N=C2NCCCO
EDmin (Mus musculus): >200 mg/kg
LD50 [1]: 400 mg/kg
Activity (Rattus norvegicus [15]): 0

CSc1ccc2c(c1)N(CCC1CCCCN1C)c1ccccc1S2 (stereo not drawn) [THIORIDAZINE]
EDmin (Mus musculus): 25 mg/kg
LD50 [1]: 400 mg/kg
Activity (Rattus norvegicus [16]): 1
Activity (Rattus norvegicus [17]): 3

CCc1cc2c(s1)Nc1ccc(F)cc1N=C2N1CCN(C)CC1
EDmin (Mus musculus): 6.25 mg/kg
LD50 [1]: > 200 mg/kg
Activity (Rattus norvegicus [18]): 2
Activity (Rattus norvegicus [19]): 3

CCc1cc2c(s1)Nc1cc(C)ccc1N=C2N1CCN(C)CC1
EDmin (Mus musculus): 50 mg/kg
LD50 [1]: 150 mg/kg
Activity (Rattus norvegicus [20]): 2
Activity (Rattus norvegicus [21]): 2

CN1CCN(C2=Nc3cc(F)ccc3Nc3sccc32)CC1
EDmin (Mus musculus): 25 mg/kg
LD50 [1]: > 200 mg/kg
Activity (Rattus norvegicus [22]): 5

CCc1cc2c(s1)Nc1ccc(F)cc1N=C2N1CCNCC1
EDmin (Mus musculus): 100 mg/kg
LD50 [1]: > 800 mg/kg
Activity (Rattus norvegicus [23]): 2
Activity (Rattus norvegicus [24]): 1
Activity (Rattus norvegicus [25]): 1

CCc1cc2c(s1)Nc1ccc(F)cc1N=C2N1CCN(CCCO)CC1
EDmin (Mus musculus): 25 mg/kg
LD50 [1]: 400 mg/kg
Activity (Rattus norvegicus [26]): 2
Activity (Rattus norvegicus [27]): 2

CCc1cc2c(s1)Nc1ccc(F)cc1N=C2NCCCN(C)C
EDmin (Mus musculus): >400 mg/kg
LD50 [1]: > 800 mg/kg
Activity (Rattus norvegicus [28]): 1

CCc1cc2c(s1)Nc1ccc(F)cc1N=C2NCCN(C)C
EDmin (Mus musculus): 200 mg/kg
LD50 [1]: 400 mg/kg
Activity (Rattus norvegicus [29]): 1

CCc1cc2c(s1)Nc1cc(F)ccc1N=C2N1CCN(C)CC1
EDmin (Mus musculus): 12.5 mg/kg
LD50 [1]: 150 mg/kg
Activity (Rattus norvegicus [9]): 1
Activity (Rattus norvegicus [30]): 1
